Experimental data as given in ChEMBL document CHEMBL4622964, “Designing Dihydrofolate Reductase Inhibitors as X-ray Radiosensitizers to Reverse Radioresistance of Cervical Cancer” (ACS Med Chem Lett, 2020).
The source made the active and inactive calls. The calls are words filed in the database; no cut-off is given here.

Columns and labels:
[1] = Toxicity in BALB/c mouse xenografted with human HeLa cells assessed as kidney damage by measuring effect on uric acid level at 4 mg/kg, iv administered every 3 days for 21 days in presence of 4 Gy X-ray irradiation; format: organism-based; conditions: in vivo
How it was run: (§1)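 HeLa xenograft nude mice dosed at 4 mg/kg iv every 3 days over 21 days, alone or with X-rays; blood collected 24 h after last injection for serum biochemistry: ALT, AST (liver), BUN and uric acid (kidney).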

[2] = Toxicity in BALB/c mouse xenografted with human HeLa cells assessed as liver damage by measuring effect on ALT level at 4 mg/kg, iv administered every 3 days for 21 days in presence of 4 Gy X-ray irradiation; format: organism-based; conditions: in vivo; how it was run: as §1
[3] = tested on: HeLa; test: Induction of cell cycle arrest in human HeLa cells assessed as accumulation at G2/M phase at 1 uM after 48 hrs by propidium iodide staining based flow cytometric analysis (reference value: 17.7%); format: functional
[4] = tested on: HeLa; test: Induction of cell cycle arrest in human HeLa cells assessed as accumulation at SubG1 phase at 1 uM after 48 hrs by propidium iodide staining based flow cytometric analysis (reference value: 0.8%); format: functional
[5] = tested on: HeLa; test: Inhibition of cell migration in human HeLa cells assessed as reduction in migration velocity at 1 uM after 24 hrs by phase contrast microscopic analysis; format: functional, cell-based
How it was run: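 Wound-healing scratch assay on HeLa monolayers, compound with or without 4 Gy X-rays; wound closure recorded by phase-contrast microscopy at set times; migrated cells counted manually; mean ± SD of three independent experiments.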

[6] = Toxicity in BALB/c mouse xenografted with human HeLa cells assessed as kidney damage by measuring effect on BUN level at 4 mg/kg, iv administered every 3 days for 21 days in presence of 4 Gy X-ray irradiation; format: organism-based; conditions: in vivo; how it was run: as §1
[7] = tested on: HeLa; test: Induction of apoptosis in human HeLa cells assessed as caspase-3 activation at 1 uM using Ac-DEVD-AMC as substrate after 12 hrs in presence of 4 Gy X-ray radiation by fluorescence based assay relative to control; format: functional
How it was run: (§2)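 Caspase-3 and caspase-8 activities were measured in HeLa cells after 12 h at 1 μM, without or with 4 Gy X-rays. Mean ± SD of three independent experiments.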

[8] = tested on: HeLa; test: Effect on dihydrofolate reductase protein expression in human HeLa cell lysates at 1 to 2 uM by Western blot analysis; format: functional, cell-based
[9] = Toxicity in BALB/c mouse xenografted with human HeLa cells assessed as heart damage at 4 mg/kg, iv administered for every 3 days for 21 days and measured after 24 hrs post last dose in presence of 4 Gy X-ray irradiation by H and E staining based light microscopic analysis; format: organism-based; conditions: in vivo
How it was run: (§3)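 HeLa-tumor-bearing nude mice dosed at 4 mg/kg iv every 3 days for 21 days, alone or with X-rays; euthanized 24 h after last injection; heart, liver, lungs, kidneys and spleen sectioned and stained with H&E.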

[10] = Toxicity in BALB/c mouse xenografted with human HeLa cells assessed as kidney damage by measuring effect on BUN level at 4 mg/kg, iv administered every 3 days for 21 days; format: organism-based; conditions: in vivo; how it was run: as §1
[11] = Toxicity in BALB/c mouse xenografted with human HeLa cells assessed as liver damage at 4 mg/kg, iv administered for every 3 days for 21 days and measured after 24 hrs post last dose in presence of 4 Gy X-ray irradiation by H and E staining based light microscopic analysis; format: organism-based; conditions: in vivo; how it was run: as §3
[12] = Drug uptake in human HeLa cells at 4 uM after 4 hrs by fluorescence based assay; format: ADME, cell-based
[13] = Toxicity in BALB/c mouse xenografted with human HeLa cells assessed as spleen damage at 4 mg/kg, iv administered for every 3 days for 21 days and measured after 24 hrs post last dose in presence of 4 Gy X-ray irradiation by H and E staining based light microscopic analysis; format: organism-based; conditions: in vivo; how it was run: as §3
[14] = tested on: HeLa; test: Antimigratory activity in human HeLa cells assessed as inhibition of cell migration at 1 uM after 24 hrs by wound healing assay relative to control; format: functional; conditions: read-out: INH
How it was run: (§4)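 Wound-healing scratch assay in HeLa cells. Cells were treated without or with 4 Gy X-rays, and wound closure was imaged by phase-contrast microscopy at the indicated times. Migrated cells were counted manually. Mean ± SD of three independent experiments.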

[15] = tested on: HeLa; test: Induction of mitochondrial dysfunction in human HeLa cells assessed as change in mitochondrial membrane potential at 1 uM incubated for 24 hrs by JC1 staining based flow cytometry (reference value: 1.3%); format: functional
How it was run: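 Mitochondrial membrane potential was assessed by JC-1 flow cytometry in HeLa cells treated at 1 μM without or with 4 Gy X-rays. Green fluorescence gives the proportion of cells with lost ΔΨm.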

[16] = tested on: HeLa; test: Induction of apoptosis in human HeLa cells assessed as caspase-9 activation at 1 uM using Ac-LEHD-AMC as substrate after 12 hrs by fluorescence based assay; format: functional, cell-based
How it was run: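 HeLa cells exposed to 1 μM compound with or without 4 Gy X-rays for 12 h; caspase 8, 9 and 3 activities measured; mean ± SD of three independent experiments.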

[17] = tested on: HeLa; test: Induction of apoptosis in human HeLa cells assessed as caspase-3 activation at 1 uM using Ac-DEVD-AMC as substrate after 12 hrs by fluorescence based assay relative to control; format: functional; how it was run: as §2
[18] = Safety index, ratio of IC50 for cytotoxicity against human Ect1 cells assessed as reduction in cell viability to IC50 for antiproliferative activity against human HeLa cells assessed as reduction in cell viability incubated for 12 hrs by MTT assay; format: toxicity, cell-based; conditions: Ect1 cells versus HeLa cells, read-out: Ratio IC50
How it was run: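 Safe index SI0 from MTT assay without irradiation: IC50 in Ect1/E6E7 normal ectocervical cells divided by IC50 in HeLa cells.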

[19] = tested on: HeLa; test: Induction of cell cycle arrest in human HeLa cells assessed as accumulation at G1 phase at 1 uM after 48 hrs in presence of 4 Gy X-ray radiation by propidium iodide staining based flow cytometric analysis (reference value: 28.6%); format: functional
[20] = Safety index, ratio of IC50 for cytotoxicity against human Ect1/E6E7 cells assessed as reduction in cell viability in presence of 4 Gy irradiation by MTT assay to antiproliferative activity against human HeLa cells assessed as reduction in cell viability preincubated for 12 hrs followed by 4 Gy irradiation and measured after 60 hrs by MTT assay; format: toxicity, cell-based; conditions: Ect1/E6E7 cells versus HeLa cells, read-out: Ratio IC50
How it was run: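 MTT viability assay on Ect1/E6E7 normal ectocervical cells and HeLa cells, with 0 or 4 Gy X-rays. SER = IC50(0 Gy)/IC50(4 Gy) in the same line; safe index SI4 = IC50 Ect1/E6E7 + 4 Gy divided by IC50 HeLa + 4 Gy.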

[21] = tested on: HeLa; test: Induction of cell cycle arrest in human HeLa cells assessed as accumulation at S phase at 1 uM after 48 hrs in presence of 4 Gy X-ray radiation by propidium iodide staining based flow cytometric analysis (reference value: 31%); format: functional
[22] = tested on: HeLa; test: Induction of apoptosis in human HeLa cells assessed as caspase-8 activation at 1 uM using […] as substrate after 12 hrs in presence of 4 Gy X-ray radiation by fluorescence based assay relative to control; format: functional; how it was run: as §2
[23] = tested on: HeLa; test: Antimigratory activity in human HeLa cells assessed as inhibition of cell migration at 1 uM after 24 hrs in presence of 4 Gy irradiation by wound healing assay (reference value: 35%); format: functional; conditions: light or radiation study, read-out: INH; how it was run: as §4
[24] = tested on: HeLa; test: Induction of cell cycle arrest in human HeLa cells assessed as accumulation at S phase at 1 uM after 48 hrs by propidium iodide staining based flow cytometric analysis (reference value: 41.6%); format: functional

In the case of `Nc1nc(N)c2nc3c(nc2n1)-c1cccc2cccc-3c12`, the Activity [1] is reported as “Non-Toxic”, the Activity [2] is reported as “Non-Toxic” and the Activity [3] is reported as 32.1%. The Activity [4] was 6.9%, the inhibition [5] was “Active” and the Activity [6] was “Non-Toxic”. For the same compound, the Activity [7] was 150%, the Activity [8] was “Active” and the Activity [9] was “Non-Toxic”. For the same compound, the Activity [10] was “Non-Toxic”, the Activity [11] was “Non-Toxic” and the Drug uptake [12] was “Active”. For the same compound, the Activity [13] was “Non-Toxic”, the inhibition at 1 µM [14] was 46% and the Activity [15] was 6.8%. For the same compound, the Activity [16] was “Active”, the Activity [17] was 121% and the selectivity ratio at 12 h [18] was 3.3. It also gave an Activity [19] of 47.7%, a selectivity ratio at 60 h [20] of 4.8 and an Activity [21] of 16.1%. For the same compound, the Activity [22] was 129%, the inhibition at 1 µM [23] was 81% and the Activity [24] was 29.2%.
